Test [1] is described as follows: Antiproliferative activity against human H441 cells assessed as decrease of hexosaminidase activity after 24 hrs. Format: functional, cell-based. As to conditions: NCI-H441, 24 h. In outline:
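H441 (NCI-H441) cells in McCoy's 5A with 5% heat-inactivated FBS, gentamicin 50 μg/ml, 37 °C, 5% CO2; 10×10^3 cells/well seeded, attached overnight. Compounds in DMSO (0.1% final) at 1, 10, 25, 100 μM for 24 h. Hexosaminidase substrate in citrate pH 5, 30 min 37 °C, stopped with glycine/EDTA pH 10.4, A405. Triplicate, repeated at least twice; IC50 from linear or exponential fit of concentration vs activity.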

The subject of test [2] is NCI-H441. Nature of the test: Induction of autophagosome formation in human H441 cells at 10 uM after 24 using monodansylcadaverine staining by fluorescent microscopic analysis. It counts as functional, cell-based. In outline:
(§1)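 H441 cells labeled with the autophagic-vacuole marker monodansylcadaverine after treatment and examined by fluorescence microscopy; autophagy inhibition tested with 3-methyladenine.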

Test [3] relates to NCI-H441. Nature of the test: Induction of autophagy in human H441 cells assessed as peri-nuclear accumulation of cell organelles at 1 to 10 uM after 24 by transmission electron microscopic analysis. Format: functional, cell-based. In outline: (§2)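 H441 cells exposed 24 h at 1 and 10 μM, then fixed 4 h at room temperature in 0.1 M cacodylate with 4% PFA and 2% glutaraldehyde. Post-fixed in 1% osmium tetroxide 1.5 h, dehydrated through a graded ethanol series, ultrasections stained with Sato's lead. Imaged by transmission electron microscopy at 2500×; untreated cells as controls.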

Test [4] relates to NCI-H441. Nature of the test: Induction of autophagy in human H441 cells assessed as chromatin condensation at 1 to 10 uM after 24 by transmission electron microscopic analysis. Format: functional, cell-based. In outline:
as §2

For test [5], the system named is NCI-H441. Nature of the test: Induction of autophagy in human H441 cells assessed as large single-walled autophagic vacuoles at 1 to 10 uM after 24 by transmission electron microscopic analysis. Format: functional, cell-based. An outline of the steps: as §2
Test [6] has as its system NCI-H441. Nature of the test: Induction of autophagy in human H441 cells assessed as blebbing of nuclear membrane at 1 to 10 uM after 24 by transmission electron microscopic analysis. It counts as functional, cell-based. An outline of the steps:
as §2

For test [7], the system named is NCI-H441. Nature of the test: Induction of autophagy in human H441 cells assessed as peri-nuclear accumulation of mitochondria at 1 to 10 uM after 24 by transmission electron microscopic analysis. It counts as functional. An outline of the steps: as §2
The test system of test [8] is NCI-H441. Briefly: Induction of autophagy in human H441 cells assessed as double-membrane pre-autophagosomal structures containing cell organelles at 1 to 10 uM after 24 hrs by transmission electron microscopic analysis. Format: functional, cell-based. In outline:
as §2

Test [9] has as its system NCI-H441. Briefly: Induction of autophagosome formation in human H441 cells at 10 uM after 24 using monodansylcadaverine staining by fluorescent microscopic analysis in presence of 3-methyladenine. Format: functional, cell-based. In outline: as §1
Test [10] relates to NCI-H441. Nature of the test: Induction of apoptosis in human H441 cells assessed as caspase 3/7 activation by immunoblotting. Format: functional, cell-based.
The test system of test [11] is NCI-H441. Nature of the test: Induction of apoptosis in human H441 cells. Format: functional, cell-based.
The subject of test [12] is PANC-1. Nature of the test: Antiproliferative activity against human PANC1 cells assessed as decrease of hexosaminidase activity at 1 to 100 uM after 24 to 72 hrs. Format: functional, cell-based. In outline:
(§3)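 Cells kept as for H441 but in RPMI 1640 with 5% heat-inactivated FBS and gentamicin 50 μg/ml; 10×10^3 cells/well seeded, attached overnight. Compounds in DMSO (0.1% final) at 1, 10, 25, 100 μM for 24, 48 and 72 h. Remaining cells read by hexosaminidase activity (substrate in citrate pH 5, 30 min 37 °C, glycine/EDTA pH 10.4 stop, A405) as percent of DMSO control; triplicate, repeated at least twice.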

The subject of test [13] is PC-3. Nature of the test: Antiproliferative activity against human PC3 cells assessed as decrease of hexosaminidase activity at 1 to 100 uM after 24 to 72 hrs. Format: functional, cell-based. An outline of the steps: as §3
The test system of test [14] is NCI-H441. Briefly: Induction of apoptosis in human H441 cells assessed as caspase 3 activation by immunoblotting. Format: functional, cell-based.
Test [15] has as its system NCI-H441. Nature of the test: Induction of apoptosis in human H441 cells assessed as caspase cleavage by immunoblotting. Format: functional, cell-based. On the technique in general: Immunoblotting shows a protein as a band on a membrane.
In test [16] the test system is MIA PaCa-2. Nature of the test: Antiproliferative activity against human MIAPaCa2 cells assessed as decrease of hexosaminidase activity at 1 to 100 uM after 24 to 72 hrs. It counts as functional, cell-based. In outline: as §3

Molecules are shown by their SMILES. Activity calls are given as the source filed them. No cut-off for these calls is given here.

As a reminder, the IC50 is the midpoint of a concentration-inhibition curve. As to `O=C1/C(=C/c2ccccc2Cl)CNC/C1=C\c1ccccc1Cl`, the IC50 in [1] turned out to be 5 µM. As for `Cc1ccc(S(=O)(=O)N2C/C(=C\c3ccccc3F)C(=O)/C(=C/c3ccccc3F)C2)cc1`, the IC50 in [1] turned out to be 50 µM. For the compound `O=CN1C/C(=C\c2ccccc2F)C(=O)/C(=C/c2ccccc2F)C1`, the IC50 in test [1] worked out at 49 µM.

On to `CC(=O)N1C/C(=C\c2ccccc2F)C(=O)/C(=C/c2ccccc2F)C1`, for which the IC50 in test [1] is 54 µM. Same read-out and setting: then `O=C(CCC(=O)N1C/C(=C\c2ccccc2F)C(=O)/C(=C/c2ccccc2F)C1)N[C@@H]1[C@@H](O)[C@H](O)[C@@H](CO)O[C@H]1O`, with 79 µM; and `O=C1/C(=C/c2ccc(Cl)cc2)CNC/C1=C\c1ccc(Cl)cc1`, with 87 µM; and `CCCCCCCCCC/C=C/C(CC(=O)O)C(=O)N1C/C(=C\c2ccccc2F)C(=O)/C(=C/c2ccccc2F)C1` (configuration not stated), with 58 µM.

As for `O=C1/C(=C/c2ccc(F)cc2)CNC/C1=C\c1ccc(F)cc1`, in test [1], the IC50 stood at 45.7 µM. Turning to `O=C(CN1C/C(=C\c2ccccc2F)C(=O)/C(=C/c2ccccc2F)C1)NCc1ccc(F)cc1`, the IC50 in [1] came to 46 µM. Take `O=C(O)CCC(=O)N1C/C(=C\c2ccccc2F)C(=O)/C(=C/c2ccccc2F)C1`: in test [1], the IC50 came out at 69 µM. On the same count and under the same terms, to `O=C1/C(=C/c2ccccc2F)CN(C(=O)C2CCCCC2C(=O)O)C/C1=C\c1ccccc1F` (configuration not stated) belongs 55 µM. Still for that read-out and setting: then `O=C1/C(=C/c2ccccc2Br)CNC/C1=C\c1ccccc1Br`, with 6 µM; and `O=C(O)CCCC(=O)N1C/C(=C\c2ccccc2F)C(=O)/C(=C/c2ccccc2F)C1`, with 60 µM. Regarding `O=C1/C(=C/c2ccccc2F)CNC/C1=C\c1ccccc1F`, the outcome in test [2], in test [3], in test [5], in [6], in test [7] and in test [8] was Active. The half-maximal inhibitory concentration (IC50) in test [1] came out at 44 µM. Also, the outcome in [4] and in [9] was inactive.

For `CN(C)c1ccc(/C=C2\CNC/C(=C\c3ccc(N(C)C)cc3)C2=O)cc1`, the IC50 in test [1] was found to be 101 µM. Take `O=C(O)/C=C\C(=O)N1C/C(=C\c2ccccc2Cl)C(=O)/C(=C/c2ccccc2Cl)C1`: the outcome in [2], in test [12], in test [13], in test [3], in test [5] and in [6] was Active. Also, the outcome in [7], in [8] and in [16] was Active. Further, the result in [10], in [11], in [4], in test [14], in test [15] and in [9] was inactive. Also, in test [1], the half-maximal inhibitory concentration (IC50) was 1 µM. With `CCCCCCCCCCCC/C=C/C(CC(=O)O)C(=O)N1C/C(=C\c2ccccc2F)C(=O)/C(=C/c2ccccc2F)C1` (configuration not stated), in test [1], the IC50 came out at 47 µM.

Take `CCCCCCCCCCCCCCCC/C=C/C(CC(=O)O)C(=O)N1C/C(=C\c2ccccc2F)C(=O)/C(=C/c2ccccc2F)C1` (configuration not stated): the IC50 in test [1] came to 84 µM. Still for that read-out and setting: to `O=C1/C(=C/c2cccc(Cl)c2)CNC/C1=C\c1cccc(Cl)c1` belongs 50 µM.

On to `O=C1/C(=C/c2ccccc2F)CN(C(=O)c2ccccc2C(=O)O)C/C1=C\c1ccccc1F`, for which the IC50 in [1] was found to be 56 µM. For `O=C1/C(=C/c2ccccc2)CNC/C1=C\c1ccccc1`, the IC50 in test [1] came out at 12 µM. With `CCCCCCCCCCCCCCCCNC(=O)CCC(=O)N1C/C(=C\c2ccccc2F)C(=O)/C(=C/c2ccccc2F)C1`, the IC50 in [1] is 64 µM. For the compound `O=C(O)/C=C/C(=O)N1C/C(=C\c2ccccc2F)C(=O)/C(=C/c2ccccc2F)C1`, the IC50 in [1] worked out at 29 µM. As to `O=C1/C(=C/c2ccccc2[N+](=O)[O-])CNC/C1=C\c1ccccc1[N+](=O)[O-]`, the IC50 in [1] is 93 µM.
